Bioassay records (PubChem)
A selection: hits, their analogues and other compounds. The true share with any hit is near 1.4%.
CHT allo act – human CHT allosteric activation. hit rate 0.49% among 310,000. AID 488977. Q9GZV3. CHT-expressing cells, membrane potential dye, choline EC20; active compounds read high; LV-AA mutant CHT in HEK293 cells. B-score at 10 µM;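 active = initial fluorescence not abnormally high and integrated response B-score, plate-corrected, over 3 SD above library mean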
TNAP inh hi DEA – TNAP (human) inhibition, high acceptor; purified TNAP, CDP-star luminescence, 1 M DEA; inhibition, % at 20 µM; P05186; hit rate 0.03% among 200,000;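 active = over 50% inhibition of tissue-nonspecific alkaline phosphatase at 20 µM in the single-dose screen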
TNAP inh noacc – inhibitors of human TNAP without phosphate acceptor; P05186; purified TNAP, CDP-star luminescence, 30 min; inhibition, % at 20 µM; hit rate 0.26% among 200,000;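 active = tissue-nonspecific alkaline phosphatase inhibition above about 50% at 20 µM in the single-dose screen, limit read from the data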
TNAP act hiacc – increases human TNAP activity under high phosphate acceptor concentration. P05186. AID 1136. purified TNAP, CDP-star luminescence, 1 M DEA, 30 min; active compounds read high; 0 = EDTA background, 1 = DMSO-only activity. 200,000 tested, under 10 active. activation factor at 20 µM;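 active = activation factor at least 2 at 20 µM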
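Dosing: 20 µM single point. System: human TNAP. Amount: TNAP 1/800 final. Incubation: 30 min, room temperature. Read-out: TNAP activation factor scaled between EDTA and DMSO control wells. Signal: luminescence from CDP-star hydrolysis. Medium: 1 M DEA, pH 9.8, Mg2+, Zn2+. Control set: EDTA negative control, DMSO positive control.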
CHT block – inhibitors of human choline transporter CHT; CHT-expressing cells, membrane potential dye, choline response; active compounds read low; B-score at 10 µM; hit rate 0.86% among 310,000; AID 488975;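 active = B-score over 3 SD under the library average, and starting fluorescence ratio not unusually high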;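 note: choline stimulus applied at its EC90 after an EC20 pre-addition; B-score computed on integrated fluorescence ratio after choline addition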
ABCB6 inh MLPCN – human ABCB6 transporter inhibition; hit rate 0.19% among 360,000; fluorescence ratio to DMSO, % at 10 µM; Q9NP58; K562-ABCB6 porphyrin accumulation, flow cytometry, 1 h; active compounds read low;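 active = fluorescence ratio to DMSO below 75%, the collection mean minus 3 SD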;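 note: signal is porphyrin accumulated inside mitochondria; lower ratio means ABCB6 inhibition with less porphyrin fluorescence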
Target sequence (Q9NP58 whole entry, looked up): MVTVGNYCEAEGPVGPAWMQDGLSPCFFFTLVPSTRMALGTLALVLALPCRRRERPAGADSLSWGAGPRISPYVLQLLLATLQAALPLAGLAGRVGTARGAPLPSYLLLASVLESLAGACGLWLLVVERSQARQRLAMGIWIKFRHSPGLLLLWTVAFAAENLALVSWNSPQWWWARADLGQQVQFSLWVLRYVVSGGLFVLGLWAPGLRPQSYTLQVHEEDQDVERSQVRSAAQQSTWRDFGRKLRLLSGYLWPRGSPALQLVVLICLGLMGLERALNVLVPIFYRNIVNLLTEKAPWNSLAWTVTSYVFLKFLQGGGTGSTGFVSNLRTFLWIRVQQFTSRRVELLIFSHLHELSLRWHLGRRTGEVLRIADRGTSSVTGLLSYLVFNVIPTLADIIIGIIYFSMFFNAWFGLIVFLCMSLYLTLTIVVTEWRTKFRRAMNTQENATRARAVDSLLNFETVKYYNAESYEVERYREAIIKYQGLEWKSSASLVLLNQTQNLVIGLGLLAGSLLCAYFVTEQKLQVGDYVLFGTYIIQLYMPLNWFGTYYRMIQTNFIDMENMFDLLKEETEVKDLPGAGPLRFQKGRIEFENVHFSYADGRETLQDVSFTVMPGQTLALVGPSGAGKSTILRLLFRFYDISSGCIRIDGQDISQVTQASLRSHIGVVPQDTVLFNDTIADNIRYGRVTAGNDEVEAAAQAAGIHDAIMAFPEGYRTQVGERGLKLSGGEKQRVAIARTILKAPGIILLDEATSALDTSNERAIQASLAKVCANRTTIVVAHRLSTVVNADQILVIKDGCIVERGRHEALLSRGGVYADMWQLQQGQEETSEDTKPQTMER
CHT inh conf – human CHT inhibition, confirmatory screen | shares compounds with CHT block | CHT-expressing cells, choline membrane potential dye; LV-to-AA substituted CHT, HEK293 cells | CHT activity remaining % of control (active compounds read low), % at 10 µM | hit rate 70% among 2,400 | AID 493221;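 active = choline transporter activity left, mean of duplicates at 10 µM, below buffer-only control mean minus 3 SD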;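 note: depolarization triggered by choline at its EC90 following an EC20 pre-addition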
HEK293 CHT ctr – activity in parental HEK293 cells lacking CHT; shares compounds with CHT block; membrane potential dye, choline response; active = decrease or increase beyond buffer ±3SD; hit rate 4% among 2,400; membrane potential ratio readout (active if shifted either direction beyond buffer ±3SD; no single direction) at 10 µM;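 note: parental cells lack the transporter so any hit is non-specific; ratio is peak minus trough fluorescence over baseline after EC90 choline challenge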
Numbers stand for hits.

For O=C(NC1=NC2CCCCC2N1)c1ccccc1 (configuration not stated) the results were CHT allo act inactive, TNAP inh hi DEA inactive, TNAP inh noacc inactive, TNAP act hiacc inactive, CHT block inactive and ABCB6 inh MLPCN inactive.
Screening Cc1cccc(S(=O)(=O)Nc2nc3ccccc3nc2Nc2cccc(C(=O)O)c2)c1 returned CHT allo act inactive, CHT block inactive and ABCB6 inh MLPCN inactive.
For O=C(C[n+]1cc(Br)cc(Br)c1)c1ccc(-c2ccccc2)cc1 the results were CHT allo act inactive, CHT block inactive and ABCB6 inh MLPCN inactive.
`COc1cccc(C2=NOC(C(=O)Nc3cccnc3Cl)C2)c1OC` (configuration not stated) gave CHT allo act inactive, TNAP inh hi DEA inactive, TNAP inh noacc inactive, TNAP act hiacc inactive, CHT block -11.1, ABCB6 inh MLPCN inactive, CHT inh conf inactive and HEK293 CHT ctr inactive.
Screening CCc1c(C)[nH]c2ccccc2c1=O returned CHT allo act inactive, TNAP inh hi DEA inactive, TNAP inh noacc inactive, TNAP act hiacc inactive, CHT block -5.2, ABCB6 inh MLPCN inactive, CHT inh conf 63% and HEK293 CHT ctr inactive.
Screening CN1CCN(CCCNC(=O)c2ccc(CSCc3cccc(Cl)c3)o2)CC1 returned CHT allo act inactive, TNAP inh hi DEA inactive, TNAP inh noacc inactive, TNAP act hiacc inactive and CHT block inactive.
For COC(=O)N/N=C/c1cc(C)n(-c2ccccc2)c1C the results were CHT allo act inactive, TNAP inh hi DEA inactive, TNAP inh noacc inactive, TNAP act hiacc inactive, CHT block -8.35, ABCB6 inh MLPCN inactive, CHT inh conf 23.4% and HEK293 CHT ctr inactive.
`COc1ccc(S(=O)(=O)Cc2ccc(C(=O)N3CCC(C(N)=O)CC3)o2)cc1` gave CHT allo act inactive, TNAP inh hi DEA inactive, TNAP inh noacc inactive, TNAP act hiacc inactive, CHT block inactive and ABCB6 inh MLPCN inactive.
Screening Cc1ccc(NC(=S)NNc2ccc([N+](=O)[O-])cc2S(=O)(=O)Nc2ccccc2C(=O)O)cc1C returned CHT allo act inactive, TNAP inh hi DEA inactive, TNAP inh noacc inactive, TNAP act hiacc inactive, CHT block -7.2, ABCB6 inh MLPCN inactive, CHT inh conf 50% and HEK293 CHT ctr inactive.
For COc1ccc(N(C(=O)COc2ccc(C)cc2)S(=O)(=O)c2ccc(C)cc2)cc1 the results were CHT allo act inactive, TNAP inh hi DEA inactive, TNAP inh noacc inactive, TNAP act hiacc inactive, CHT block inactive and ABCB6 inh MLPCN inactive.
For COc1ccccc1C(c1nnnn1CC1CCCO1)N1CCC(C(N)=O)CC1 (configuration not stated) the results were CHT allo act inactive, TNAP inh hi DEA inactive, TNAP inh noacc inactive, TNAP act hiacc inactive, CHT block inactive and ABCB6 inh MLPCN inactive.
Screening COC(=O)C1=C(C)N(Cc2ccccc2)C(=NCc2cccc(C(F)(F)F)c2)N[C@H]1c1cccc(F)c1 returned CHT allo act inactive, CHT block inactive and ABCB6 inh MLPCN inactive.
For CC1=C(C(=O)OCC(Cl)(Cl)Cl)N2C(=O)C(NC(=O)Cc3ccccc3)C2SC1 (configuration not stated) the results were CHT allo act inactive, TNAP inh hi DEA inactive, TNAP inh noacc inactive, TNAP act hiacc inactive, CHT block -12, ABCB6 inh MLPCN inactive, CHT inh conf inactive and HEK293 CHT ctr inactive.
Cc1nn(-c2ccccc2)nc1C(=O)Nc1nnc(C(F)(F)F)s1 was read as CHT allo act inactive, CHT block -12, ABCB6 inh MLPCN inactive, CHT inh conf 43% and HEK293 CHT ctr inactive.
Screening CN(CCN1CCOCC1)C(=O)c1cc(COc2ccc(F)c(F)c2)on1 returned CHT allo act inactive, CHT block inactive and ABCB6 inh MLPCN inactive.
Screening CN1CCN(C(=O)CCCN2C(=O)/C(=C/c3ccccc3)SC2=S)CC1 returned CHT allo act inactive, CHT block -6.6, ABCB6 inh MLPCN inactive, CHT inh conf 46% and HEK293 CHT ctr inactive.
